Results taken from ChEMBL document CHEMBL3120102, “Structure-based design, synthesis and biological evaluation of novel anthra[1,2-d]imidazole-6,11-dione homologues as potential antitumor agents” (2013).

Experiments:
Type in all cases: functional
[1] = tested on: M14; test: Cytotoxicity against human M14 cells assessed as growth inhibition after 48 hrs by SRB assay
In short: (§1)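 NCI 60-cell-line five-dose screen at […]. Drug exposure was 48 h, followed by sulforhodamine B protein staining. GI50, TGI and LC50 were calculated against a time-zero control and untreated plates, with dose–response curves plotted from log10 concentration.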

[2] = tested on: OVCAR-5; test: (§2) Cytotoxicity against human OVCAR5 cells assessed as growth inhibition after 48 hrs by SRB assay
In short: (§3)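 NCI 60-cell-line screen, five-dose stage: each cell line exposed for 48 h to five concentrations spanning five log steps; cellular protein measured by sulforhodamine B colorimetry. A time-zero cell control and plates without drug are used to derive GI50, TGI and LC50 from log-concentration dose-response curves.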

[3] = as §2; settings: OVCAR-5, 48 h; in short: as §3
[4] = tested on: SK-OV-3; test: Cytotoxicity against human SKOV3 cells assessed as growth inhibition after 48 hrs by SRB assay; in short: as §3
[5] = tested on: RPMI-8226; test: Cytotoxicity against human RPMI8226 cells assessed as growth inhibition after 48 hrs by SRB assay; in short: as §3
[6] = tested on: SN12C; test: Cytotoxicity against human SN12C cells assessed as growth inhibition after 48 hrs by SRB assay
In short: (§4)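 NCI 60-cell-line screen, two stages. Five-dose testing at […]. Cellular protein measured by sulforhodamine B colorimetry after 48 h drug exposure. A time-zero control and drug-free plates are used to derive GI50, TGI and LC50 from dose-response curves plotted as log10 concentration per cell line.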

[7] = tested on: SNB-75; test: Cytotoxicity against human SNB75 cells assessed as growth inhibition after 48 hrs by SRB assay; in short: as §4
[8] = tested on: MOLT-4; test: Cytotoxicity against human MOLT4 cells assessed as growth inhibition after 48 hrs by SRB assay; in short: as §3
[9] = tested on: A549; test: Cytotoxicity against human A549 cells assessed as growth inhibition after 48 hrs by SRB assay; in short: as §1
[10] = tested on: MDA-MB-231; test: Cytotoxicity against human MDA-MB-231 cells assessed as growth inhibition after 48 hrs by SRB assay; in short: as §3
[11] = tested on: CAKI-1; test: Cytotoxicity against human CAKI-1 cells assessed as cell growth at 10 uM after 48 hrs by SRB assay; settings: CAKI-1, 48 h, read-out: Activity
[12] = tested on: RXF 393; test: Cytotoxicity against human RXF393 cells assessed as growth inhibition after 48 hrs by SRB assay; in short: as §3
[13] = tested on: SW-620; test: Cytotoxicity against human SW620 cells assessed as growth inhibition after 48 hrs by SRB assay; in short: as §4
[14] = tested on: TK-10; test: Cytotoxicity against human TK10 cells assessed as growth inhibition after 48 hrs by SRB assay; in short: as §4
[15] = tested on: DU-145; test: Cytotoxicity against human DU145 cells assessed as growth inhibition after 48 hrs by SRB assay; in short: as §1
[16] = tested on: T47D; test: Cytotoxicity against human T47D cells assessed as growth inhibition after 48 hrs by SRB assay; in short: as §4
[17] = tested on: NCI-H460; test: Cytotoxicity against human NCI-H460 cells assessed as growth inhibition after 48 hrs by SRB assay; in short: as §3
[18] = tested on: KM12; test: Cytotoxicity against human KM12 cells assessed as growth inhibition after 48 hrs by SRB assay; in short: as §1
[19] = tested on: K562; test: Cytotoxicity against human K562 cells assessed as growth inhibition after 48 hrs by SRB assay; in short: as §1
[20] = tested on: MCF7; test: Cytotoxicity against human MCF7 cells assessed as growth inhibition after 48 hrs by SRB assay; in short: as §3
[21] = tested on: NCI-H522; test: Cytotoxicity against human NCI-H522 cells assessed as growth inhibition after 48 hrs by SRB assay; in short: as §3
[22] = tested on: HOP-62; test: Cytotoxicity against human HOP62 cells assessed as growth inhibition after 48 hrs by SRB assay; in short: as §1
[23] = (§5) Cytotoxicity against human NCI-ADR-RES cells assessed as growth inhibition after 48 hrs by SRB assay; in short: as §3
[24] = tested on: NCI/ADR-RES; test: as §5; in short: as §3
[25] = tested on: SK-MEL-2; test: Cytotoxicity against human SK-MEL-2 cells assessed as growth inhibition after 48 hrs by SRB assay; in short: as §3
[26] = tested on: U-251; test: Cytotoxicity against human U251 cells assessed as growth inhibition after 48 hrs by SRB assay; in short: as §4
[27] = tested on: MDA-MB-435; test: Cytotoxicity against human MDA-MB-435 cells assessed as growth inhibition after 48 hrs by SRB assay; in short: as §3
[28] = tested on: CCRF-CEM; test: Cytotoxicity against human CCRF-CEM cells assessed as growth inhibition after 48 hrs by SRB assay; in short: as §1

## CN(C)CCCSc1nc2ccc3c(c2[nH]1)C(=O)c1ccccc1C3=O
[1]
  growth inhibition (GI): Dose-dependent effect
[1]; M14, 48 h
  GI50: 7.05 µM
  TGI: 20.7 µM
[2]
  growth inhibition (GI): Dose-dependent effect
[3]
  GI50: 12.7 µM
  TGI: 25.9 µM
[4]
  growth inhibition (GI): Dose-dependent effect
[4]; SK-OV-3, 48 h
  GI50: 1.72 µM
  TGI: 20.7 µM
[5]
  growth inhibition (GI): Dose-dependent effect
[5]; RPMI-8226, 48 h
  GI50: 1.25 µM
  TGI: 4.62 µM
[6]
  GI50: 3.26 µM
  TGI: 16.5 µM
  growth inhibition (GI): Dose-dependent effect
[6]; read-out: LC50 (the source's name)
  CC50: 40.6 µM
[7]
  growth inhibition (GI): Dose-dependent effect
[7]; SNB-75, 48 h
  GI50: < 0.01 µM
  TGI: < 0.01 µM
[8]
  growth inhibition (GI): Dose-dependent effect
[8]; MOLT-4, 48 h
  GI50: 2.06 µM
  TGI: 6.6 µM
[9]
  growth inhibition (GI): Dose-dependent effect
[9]; A549, 48 h
  TGI: 12.6 µM
[10]
  growth inhibition (GI): Dose-dependent effect
[10]; MDA-MB-231, 48 h
  GI50: 4.96 µM
  TGI: 19.3 µM
[11]
  growth at 10 µM: -14.9%
[12]
  growth inhibition (GI): Dose-dependent effect
[12]; RXF 393, 48 h
  GI50: 1.89 µM
  TGI: 12.8 µM
[12]; RXF 393, 48 h, read-out: LC50 (the source's name)
  CC50: 42.3 µM
[13]
  growth inhibition (GI): Dose-dependent effect
[13]; SW-620, 48 h
  GI50: 1.99 µM
  TGI: 6.29 µM
[14]
  growth inhibition (GI): Dose-dependent effect
[14]; TK-10, 48 h
  GI50: 1.37 µM
  TGI: 13.5 µM
[15]
  growth inhibition (GI): Dose-dependent effect
[15]; DU-145, 48 h
  GI50: 2.38 µM
  TGI: 12.9 µM
[15]; DU-145, 48 h, read-out: LC50 (the source's name)
  CC50: 35.9 µM
[16]
  GI50: 8.73 µM
  TGI: 24.8 µM
  growth inhibition (GI): Dose-dependent effect
[17]
  growth inhibition (GI): Dose-dependent effect
[17]; NCI-H460, 48 h
  TGI: 12.8 µM
[18]
  growth inhibition (GI): Dose-dependent effect
[18]; KM12, 48 h
  GI50: 1.96 µM
  TGI: 7.24 µM
[18]; KM12, 48 h, read-out: LC50 (the source's name)
  CC50: 27.4 µM
[19]
  growth inhibition (GI): Dose-dependent effect
[19]; K562, 48 h
  GI50: 2.04 µM
  TGI: 4.73 µM
[19]; K562, 48 h, read-out: LC50 (the source's name)
  CC50: 13.6 µM
[20]
  growth inhibition (GI): Dose-dependent effect
[20]; MCF7, 48 h
  GI50: 0.202 µM
  TGI: 4.21 µM
[21]
  growth inhibition (GI): Dose-dependent effect
[21]; NCI-H522, 48 h
  GI50: 12.2 µM
  TGI: 24.9 µM
[21]; NCI-H522, 48 h, read-out: LC50 (the source's name)
  CC50: 50.5 µM
[22]
  growth inhibition (GI): Dose-dependent effect
[22]; HOP-62, 48 h
  GI50: 5.9 µM
  TGI: 21.2 µM
[23]
  GI50: 5.11 µM
  TGI: 21.5 µM
[24]
  growth inhibition (GI): Dose-dependent effect
[25]
  growth inhibition (GI): Dose-dependent effect
[25]; SK-MEL-2, 48 h
  GI50: 13.3 µM
  TGI: 26.3 µM
[26]
  growth inhibition (GI): Dose-dependent effect
[26]; U-251, 48 h
  GI50: 10.1 µM
  TGI: 22 µM
[26]; U-251, 48 h, read-out: LC50 (the source's name)
  CC50: 48 µM
[27]
  growth inhibition (GI): Dose-dependent effect
[27]; MDA-MB-435, 48 h
  GI50: 10.4 µM
  TGI: 22.2 µM
[28]
  GI50: 1.29 µM
  TGI: 4.36 µM
  growth inhibition (GI): Dose-dependent effect
